Assay type in all cases: functional
For experiment [1], the system named is Enterococcus faecalis. The experiment can be described thus: Antimicrobial activity against beta-lactamase producing Enterococcus faecalis TX0630 isolate by agar dilution method. The method in brief:
(§1)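 Agar dilution MIC on Mueller-Hinton agar II per CLSI, standard inoculum 10⁴ CFU/spot; drug dissolved in 9.9% glacial acetic acid plus 1% DMSO. Control strains E. faecalis ATCC 29212, S. aureus ATCC 29213, E. coli 25922.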
(In general: In agar dilution, organisms are placed on agar that contains the substance at set levels.)

The subject of experiment [2] is Enterococcus faecalis. Put plainly: Antimicrobial activity against vancomycin A-resistant Enterococcus faecalis TX2784 isolate by agar dilution method. In short, it runs like this:
as §1

Experiment [3] concerns Enterococcus faecalis. Put plainly: Antimicrobial activity against vancomycin B-resistant Enterococcus faecalis TX2484 isolate by agar dilution method. In short, it runs like this: as §1
The subject of experiment [4] is Enterococcus faecalis. The experiment can be described thus: Antimicrobial activity against beta-lactamase producing Enterococcus faecalis TX5070 isolate by agar dilution method. In short, it runs like this:
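Starting inoculum was 10⁴ CFU/spot, and E. faecalis ATCC 29212 served as control. Drug was diluted in 9.9% glacial acetic acid plus 1% DMSO.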

Experiment [5] deals with Enterococcus faecalis. The experiment can be described thus: Antimicrobial activity against beta-lactamase producing Enterococcus faecalis TX0630 isolate at 10^4 CFU/spot. The method in brief:
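Agar dilution MIC on Mueller-Hinton agar II following CLSI recommendations, with a standard inoculum of 10⁴ CFU/spot. Drug was diluted in 9.9% glacial acetic acid plus 1% DMSO. Control strains were E. faecalis ATCC 29212, S. aureus ATCC 29213 and E. coli 25922. Isolates were recovered from −80°C frozen stocks.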

For experiment [6], the system named is Enterococcus faecalis. The experiment can be described thus: Antimicrobial activity against beta-lactamase producing vancomycin-resistant Enterococcus faecalis TX0638 isolate at 10^4 CFU/spot. The method in brief: as §1
In experiment [7] the test system is Enterococcus faecalis. Put plainly: Bactericidal activity against vancomycin A-resistant Enterococcus faecalis TX2784 isolate assessed as decrease in viable count after 24 hrs. In short, it runs like this:
(§2)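 Time-kill in 20 ml BHI broth, starting inoculum 10⁷ CFU/ml from overnight culture. Viable counts at 0, 4 and 24 h by plating on BHI agar after centrifuging 1-ml samples and resuspending in 0.9% saline to remove carryover. Detection limit 10 CFU/ml. Bactericidal = ≥3-log₁₀ CFU/ml drop over 0–24 h. Two to four runs per strain.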

In experiment [8] the test system is Enterococcus faecalis. Put plainly: Antimicrobial activity against beta-lactamase producing vancomycin-resistant Enterococcus faecalis isolates by agar dilution method. In short, it runs like this:
as §1

Experiment [9] relates to Enterococcus faecalis. Put plainly: Bactericidal activity against vancomycin B-resistant Enterococcus faecalis TX2484 isolate assessed as decrease in viable count after 24 hrs. The method in brief:
as §2

Experiment [10] concerns Enterococcus faecalis. Put plainly: Antimicrobial activity against Enterococcus faecalis TX0645 isolate at 10^4 CFU/spot. In short, it runs like this:
as §1

Experiment [11] relates to Enterococcus faecalis. Put plainly: Antimicrobial activity against beta-lactamase producing vancomycin-resistant Enterococcus faecalis TX0614 isolate at 10^7 […]. In short, it runs like this: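 High-inoculum MIC by broth dilution in Mueller-Hinton broth at 10⁷ CFU/ml (per ml in broth, not per spot).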
Experiment [12] concerns Enterococcus faecalis. The experiment can be described thus: Antimicrobial activity against beta-lactamase producing vancomycin-resistant Enterococcus faecalis TX0614 isolate at 10^4 CFU/spot. The method in brief:
as §1

In experiment [13] the test system is Enterococcus faecalis. The experiment can be described thus: Antimicrobial activity against beta-lactamase producing vancomycin-resistant Enterococcus faecalis TX0921 isolate at 10^4 CFU/spot. In short, it runs like this: as §1

Values after ≈ are worked out from the molar mass of the structure shown.

As usually defined, the MIC is the lowest concentration found to suppress growth. Usually MIC50 stands for an inhibitory concentration at the 50% level, which refers to growth in some studies and to a panel of isolates in others. A lower MIC50 goes with greater potency. As a reminder, the MIC90 is the lowest concentration that inhibits either 90% of growth or 90% of the strains tested, depending on the study.

Take `CC1(C)S[C@@H]2[C@H](NC(=O)[C@H](N)c3ccccc3)C(=O)N2[C@H]1C(=O)O` [AMPICILLIN]: the MIC in the experiment on Enterococcus faecalis [1] amounted to 1 µg/mL (≈ 2.86 µM); with Enterococcus faecalis [2], 0.5 µg/mL (≈ 1.43 µM); against Enterococcus faecalis [3], 0.5 µg/mL (≈ 1.43 µM).
For `CN[C@H](CC(C)C)C(=O)N[C@H]1C(=O)N[C@@H](CC(N)=O)C(=O)N[C@H]2C(=O)N[C@H]3C(=O)N[C@H](C(=O)N[C@H](C(=O)O)c4cc(O)cc(O)c4-c4cc3ccc4O)[C@H](O)c3ccc(c(Cl)c3)Oc3cc2cc(c3O[C@@H]2O[C@H](CO)[C@@H](O)[C@H](O)[C@H]2O[C@H]2C[C@](C)(N)[C@H](O)[C@H](C)O2)Oc2ccc(cc2Cl)[C@H]1O` [VANCOMYCIN], the MIC was 8 µg/mL (≈ 5.52 µM) in the experiment with Enterococcus faecalis [4], 0.5 µg/mL (≈ 0.345 µM) against Enterococcus faecalis [1], more than 256 µg/mL in the experiment with Enterococcus faecalis [2] and more than 256 µg/mL with Enterococcus faecalis [3].
With `Nc1nc(/C(=N/O)C(=O)N[C@@H]2C(=O)N3C(C(=O)O)=C(/C=C4\CCN([C@@H]5CCNC5)C4=O)CS[C@H]23)ns1` [CEFTOBIPROLE], the MIC against Enterococcus faecalis [5] is 0.125 µg/mL (≈ 0.234 µM); with Enterococcus faecalis [6], 0.25 µg/mL (≈ 0.468 µM); in the experiment on Enterococcus faecalis [10], 0.25 µg/mL (≈ 0.468 µM); against Enterococcus faecalis [4], 0.125 µg/mL (≈ 0.234 µM); in the experiment on Enterococcus faecalis [1], 0.25 µg/mL (≈ 0.468 µM); in the experiment with Enterococcus faecalis [2], 0.25 µg/mL (≈ 0.468 µM). In addition, the MIC against Enterococcus faecalis [3] is 0.5 µg/mL (≈ 0.935 µM); in the experiment with Enterococcus faecalis [11] it was 2 µg/mL (≈ 3.74 µM); against Enterococcus faecalis [12] it was 1 µg/mL (≈ 1.87 µM); with Enterococcus faecalis [13] it was 0.25 µg/mL (≈ 0.468 µM). Besides, the log10CFU/ml with Enterococcus faecalis [7] and in the experiment with Enterococcus faecalis [9] was more than 3 throughout. The MIC50 against Enterococcus faecalis [8] is 0.25 µg/mL (≈ 0.468 µM). This compound also showed an MIC90 with Enterococcus faecalis [8] of 1 µg/mL (≈ 1.87 µM).

The record behind these values is ChEMBL document CHEMBL1145496 (Antimicrob Agents Chemother, 2007).
